Activity calls are given as the source filed them. The calls are words filed in the database; no cut-off is given here.
Assays:
[1] = molecular target: Vascular endothelial growth factor receptor 2 (Homo sapiens) (UniProt P35968); experiment: Inhibition of VEGF-165-induced VEGFR2 autophosphorylation in serum-starved HUVEC assessed as decrease in AKT phosphorylation at 2 uM preincubated for 2 hrs followed by VEGF-165 induction measured after 5 mins by Western blot analysis; type: cell-based
Procedure, shortened: (§1)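 Serum-starved HUVEC were given 2 µM compound or vehicle for 2 h, then VEGF-165 (50 ng/mL) or PBS for 5 min. Lysates with equal protein were run on SDS-PAGE and immunoblotted for phospho-VEGFR2 (Tyr951, 996, 1056, 1175), p-AKT Ser473, p-ERK1/2 and the total proteins. Detection was by ECL with densitometry. Phospho signals were normalized to total protein, n = 3.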

Mus musculus [2] = experiment: Toxicity in C57BL/6 mouse allografted with mouse LLC cells assessed as effect on vital organs at 0.05 to 0.2 mg/kg, ip administered thrice a week for 2 weeks starting 24 hrs before tumor implantation by haematoxylin-eosin staining-based microscopic analysis; type: organism-based; details: in vivo
Procedure, shortened: (§2)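 Male C57BL/6 mice, 6–8 weeks old, in groups of 5–6, received 5×10^5 LLC cells sc in the right flank. Compound (0.05–0.2 mg/kg) or DMSO vehicle was given ip thrice weekly for 2 weeks, starting 24 h before implantation. Mice were weighed and examined clinically every other day. At end-point, kidney, lung, spleen, liver and heart sections were H&E-stained and examined microscopically.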

HUVEC [3] = experiment: Inhibition of VEGF-165-induced HUVEC chemotactic migration at 0.2 to 2 uM after 6 hrs by transwell assay; type: functional, cell-based; details: Homo sapiens
Procedure, shortened: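 Serum-starved HUVEC were pre-treated overnight with compound or vehicle in 5% FBS medium. Cells were then seeded at 6×10^4 per upper Transwell chamber (8 µm pores) and migrated for 6 h toward VEGF-165 (50 ng/mL) or starvation medium. Migrated cells were ethanol-fixed, stained with H&E and counted in five fields per well. Results are % of control from at least two independent experiments.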

[4] = Antiproliferative activity against human EAhy926 cells assessed as decrease in cell viability after 24 to 48 hrs in presence of 2.5% fetal bovine serum by MTT assay; type: functional, cell-based; details: EA.hy 926
Procedure, shortened: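 EA.hy926 in DMEM with 2.5% FBS exposed 48 h to serial 1:2 compound dilutions spanning 0.125–50 μM. Viable cells measured by MTT (0.5 mg/mL, 4 h, A595/630 nm). IC50 (mean ± SEM) fitted by non-linear regression from eight or more points.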

[5] = molecular target: Vascular endothelial growth factor receptor 2 (Homo sapiens) (UniProt P35968); experiment: Inhibition of VEGF-165-induced VEGFR2 autophosphorylation in serum-starved HUVEC assessed as decrease in ERK1/2 phosphorylation at 2 uM preincubated for 2 hrs followed by VEGF-165 induction measured after 5 mins by Western blot analysis; type: cell-based; procedure, shortened: as §1
HUVEC (Homo sapiens) [6] = experiment: Antiproliferative activity against human HUVEC cells assessed as decrease in VEGF-165-induced cell growth at 0.5 to 2 uM after 24 to 48 hrs by CyQUANT cell proliferation assay
HUVEC [7] = experiment: Antimigratory activity in HUVEC at 0.2 to 2 uM after 6 hrs in presence of 5% fetal bovine serum by transwell assay; type: functional, cell-based; details: Homo sapiens
Procedure, shortened: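 Serum-starved confluent HUVEC pre-treated overnight with compound or vehicle in 5% FBS medium. Then placed in the upper chamber of 8 µm-pore Transwells (6×10^4 cells/well) and allowed to migrate 6 h toward 5% FBS or starvation medium. Migrated cells fixed, H&E stained, and counted in five fields/well; expressed as % of control; replicates from two independent experiments.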

EA.hy 926 = experiment: Antiproliferative activity against human EAhy926 cells assessed as decrease in cell viability at 0.2 to 2 uM after 24 to 48 hrs in presence of 2.5% fetal bovine serum by MTT assay; type: functional, cell-based
Procedure, shortened: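 EA.hy926 seeded at 4×10^3/well, adhered 24 h, and starved 4 h in 0.25% BSA medium. Then treated with compound or 0.1% v/v DMSO in medium with 2.5% FBS for 48 h. MTT 0.5 mg/mL for 4 h, A595 with 630 nm correction, cell number from a standard curve. Expressed as % of DMSO control; replicates from two independent experiments.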

HUVEC [8] = experiment: Antiangiogenic activity in HUVEC assessed as inhibition of VEGF-165-induced tube formation at 0.2 to 2 uM after 24 hrs by matrigel assay; type: functional, cell-based; details: Homo sapiens
Procedure, shortened: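 HUVEC seeded at 2×10^4 cells/well on growth factor-reduced Matrigel after pre-starvation, then given compound or vehicle (up to 0.1% v/v DMSO), with or without VEGF-165, for 24 h. Fixed in ice-cold ethanol and stained with haematoxylin-eosin. Tube-like structures counted in at least 5 fields/well and expressed as % of vehicle control; replicates from two independent experiments.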

HUVEC (Homo sapiens) [9] = experiment: Antiproliferative activity against human HUVEC cells assessed as decrease in VEGF-165-induced cell growth at 0.5 to 2 uM after 24 to 48 hrs by MTT assay
[10] = molecular target: Vascular endothelial growth factor receptor 2 (Homo sapiens) (UniProt P35968); experiment: Inhibition of VEGF-165-induced VEGFR2 autophosphorylation at Tyr1175 in serum-starved HUVEC at 2 uM preincubated for 2 hrs followed by VEGF-165 induction measured after 5 mins by Western blot analysis; type: cell-based; procedure, shortened: as §1
Mus musculus [11] = experiment: Toxicity in C57BL/6 mouse allografted with mouse LLC cells at 0.05 to 0.2 mg/kg, ip administered thrice a week for 2 weeks starting 24 hrs before tumor implantation by clinical test; type: organism-based; details: in vivo; procedure, shortened: as §2
HUVEC [12] = experiment: Inhibition of total protein tyrosine kinase activity in serum-starved HUVEC at 1 to 4 uM after 2 hrs; type: cell-based; details: Homo sapiens
Lewis lung carcinoma = experiment: Antiangiogenic activity in mouse LLC cells allografted in C57BL/6 mouse assessed as decrease of microvessel density in tumor at 0.2 mg/kg, ip administered thrice a week for 2 weeks starting 24 hrs before tumor implantation measured post last dose by IHC analysis; type: functional, organism-based
Procedure, shortened: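 Male 6–8 week C57BL/6 mice (groups of 5–6) inoculated sc in the right flank with 5×10^5 LLC cells. Compound (0.2 mg/kg) or DMSO vehicle given ip thrice weekly for 2 weeks, starting 24 h before implantation. Tumors measured by caliper every other day. At end-point, anti-CD31 IHC (1:100) of tumor sections, with immunoreactive cells counted in six high-power fields.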

Vascular endothelial growth factor receptor 2 (Homo sapiens), sequence (P35968 whole entry): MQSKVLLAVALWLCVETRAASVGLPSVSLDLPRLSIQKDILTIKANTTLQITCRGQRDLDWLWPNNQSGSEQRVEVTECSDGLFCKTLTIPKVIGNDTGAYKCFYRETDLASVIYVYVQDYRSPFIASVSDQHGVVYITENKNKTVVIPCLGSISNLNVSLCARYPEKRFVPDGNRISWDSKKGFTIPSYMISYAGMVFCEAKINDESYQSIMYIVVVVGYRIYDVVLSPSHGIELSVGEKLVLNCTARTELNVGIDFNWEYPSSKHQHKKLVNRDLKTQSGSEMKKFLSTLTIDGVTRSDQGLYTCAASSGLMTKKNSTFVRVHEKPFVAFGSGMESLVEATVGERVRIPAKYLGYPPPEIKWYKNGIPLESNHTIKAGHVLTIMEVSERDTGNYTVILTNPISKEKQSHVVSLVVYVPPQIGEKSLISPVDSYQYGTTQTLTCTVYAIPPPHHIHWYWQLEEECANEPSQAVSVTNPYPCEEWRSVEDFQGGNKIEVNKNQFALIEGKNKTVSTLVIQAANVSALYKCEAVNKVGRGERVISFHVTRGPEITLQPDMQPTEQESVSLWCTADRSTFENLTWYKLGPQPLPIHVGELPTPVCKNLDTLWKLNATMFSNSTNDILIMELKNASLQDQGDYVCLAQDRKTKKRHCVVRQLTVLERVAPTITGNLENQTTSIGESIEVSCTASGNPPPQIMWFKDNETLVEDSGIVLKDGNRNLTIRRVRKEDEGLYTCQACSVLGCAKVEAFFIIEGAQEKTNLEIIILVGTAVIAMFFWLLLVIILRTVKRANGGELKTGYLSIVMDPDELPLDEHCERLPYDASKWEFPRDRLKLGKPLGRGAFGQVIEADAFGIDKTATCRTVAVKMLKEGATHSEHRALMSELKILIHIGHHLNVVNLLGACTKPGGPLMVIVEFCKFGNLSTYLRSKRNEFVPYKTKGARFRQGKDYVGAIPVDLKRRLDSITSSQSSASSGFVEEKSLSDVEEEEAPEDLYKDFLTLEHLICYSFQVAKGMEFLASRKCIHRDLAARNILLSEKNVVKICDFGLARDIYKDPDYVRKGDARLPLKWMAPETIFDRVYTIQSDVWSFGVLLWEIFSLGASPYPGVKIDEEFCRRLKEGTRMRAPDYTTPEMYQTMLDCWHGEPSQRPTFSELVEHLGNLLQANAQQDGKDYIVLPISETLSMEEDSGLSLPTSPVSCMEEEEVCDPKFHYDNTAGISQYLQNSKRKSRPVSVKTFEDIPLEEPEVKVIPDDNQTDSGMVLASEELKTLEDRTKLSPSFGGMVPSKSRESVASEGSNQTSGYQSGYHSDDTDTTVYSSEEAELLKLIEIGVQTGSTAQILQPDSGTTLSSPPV

inhibition [1]: Active | inhibition [5]: Active | inhibition [10]: Active | inhibition (HUVEC [12]): Active
SMILES: COc1ccc(Cn2nc(-c3ccccc3)c3cc(Nc4ccccc4)nc(N4CCNCC4)c32)cc1
Activity (Mus musculus [2]): Non-Toxic | inhibition (HUVEC [3]): Active | IC50 [4]: 14.1 µM | Activity (HUVEC (Homo sapiens) [6]): Active | Activity (HUVEC [7]): Active | Activity (EA.hy 926): Active | inhibition (HUVEC [8]): Active | Activity (HUVEC (Homo sapiens) [9]): Active | Activity (Mus musculus [11]): Non-Toxic | Activity (Lewis lung carcinoma): Active

Source: ChEMBL document CHEMBL3856209, “Novel pyrazolopyridine derivatives as potential angiogenesis inhibitors: Synthesis, biological evaluation and transcriptome-based mechanistic analysis” (Eur J Med Chem, 2016)
